Measurements reported in ChEMBL document CHEMBL2311334, “Synthesis and evaluation of 8-oxoadenine derivatives as potent Toll-like receptor 7 agonists with high water solubility” (Bioorg Med Chem Lett, 2013).
Values after ≈ are worked out from the molar mass of the structure shown.

Columns and labels:
[1] = Aqueous solubility in pH 7.4 buffer; assay type: physicochemical
Summary of the method: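 Solubility measured in pH 7.4 buffer.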

Toll-like receptor 7 [2] = molecular target: T1, Toll-like receptor 7 (Homo sapiens, UniProt Q9NYK1); test: Agonist activity at human TLR7 expressed in HEK293 cells by NFkappaB SEAP reporter gene assay; assay type: cell-based
T1 sequence (Q9NYK1 whole entry): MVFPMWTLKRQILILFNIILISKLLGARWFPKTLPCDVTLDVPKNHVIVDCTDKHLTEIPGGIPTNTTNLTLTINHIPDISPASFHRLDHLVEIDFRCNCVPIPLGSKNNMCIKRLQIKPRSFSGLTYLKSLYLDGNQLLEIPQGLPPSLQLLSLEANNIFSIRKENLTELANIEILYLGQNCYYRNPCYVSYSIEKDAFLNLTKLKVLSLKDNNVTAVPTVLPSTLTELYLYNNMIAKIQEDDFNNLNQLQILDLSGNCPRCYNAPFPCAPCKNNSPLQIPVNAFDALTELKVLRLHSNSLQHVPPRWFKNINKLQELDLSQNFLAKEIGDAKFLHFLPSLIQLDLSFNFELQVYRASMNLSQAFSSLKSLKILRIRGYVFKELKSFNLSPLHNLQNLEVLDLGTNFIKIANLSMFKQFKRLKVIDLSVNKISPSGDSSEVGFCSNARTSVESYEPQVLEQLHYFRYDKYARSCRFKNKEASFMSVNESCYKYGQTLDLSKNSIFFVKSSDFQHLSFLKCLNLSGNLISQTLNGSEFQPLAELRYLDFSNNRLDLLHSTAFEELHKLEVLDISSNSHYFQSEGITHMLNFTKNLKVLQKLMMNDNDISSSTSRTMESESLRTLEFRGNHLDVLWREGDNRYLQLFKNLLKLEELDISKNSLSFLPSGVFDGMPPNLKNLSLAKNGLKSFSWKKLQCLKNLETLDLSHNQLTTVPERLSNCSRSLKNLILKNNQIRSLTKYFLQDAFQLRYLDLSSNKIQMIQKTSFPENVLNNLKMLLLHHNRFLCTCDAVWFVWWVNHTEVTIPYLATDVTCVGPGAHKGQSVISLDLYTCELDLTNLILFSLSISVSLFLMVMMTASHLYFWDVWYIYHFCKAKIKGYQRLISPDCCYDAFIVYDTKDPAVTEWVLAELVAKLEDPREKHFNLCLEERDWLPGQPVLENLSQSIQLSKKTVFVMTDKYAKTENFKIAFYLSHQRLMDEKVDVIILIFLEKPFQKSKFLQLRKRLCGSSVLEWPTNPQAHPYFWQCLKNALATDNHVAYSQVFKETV
Summary of the method: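 HEK293 cells stably transfected with human TLR7 plus an NF-κB-driven SEAP reporter. EC50 taken from reporter read-out, given as the mean of two independent experiments.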

Mus musculus [3] = test: Increase in IFN level in Balb/c mouse plasma at 10 mg/kg, iv measured after 6 hrs post dose by L929 cells and VSV based bioassay; assay type: functional
Summary of the method: (§1)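 Female Balb/c mice were given a single intravenous dose of test compound. Plasma interferon was sampled 6 h post dose and quantified by a bioassay using L929 cells challenged with vesicular stomatitis virus, with values reported in IU/mL.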

Toll-like receptor 7 [4] = molecular target: T2, Toll-like receptor 7 (Mus musculus, UniProt P58681); test: Agonist activity at mouse TLR7
T2 sequence (P58681 whole entry): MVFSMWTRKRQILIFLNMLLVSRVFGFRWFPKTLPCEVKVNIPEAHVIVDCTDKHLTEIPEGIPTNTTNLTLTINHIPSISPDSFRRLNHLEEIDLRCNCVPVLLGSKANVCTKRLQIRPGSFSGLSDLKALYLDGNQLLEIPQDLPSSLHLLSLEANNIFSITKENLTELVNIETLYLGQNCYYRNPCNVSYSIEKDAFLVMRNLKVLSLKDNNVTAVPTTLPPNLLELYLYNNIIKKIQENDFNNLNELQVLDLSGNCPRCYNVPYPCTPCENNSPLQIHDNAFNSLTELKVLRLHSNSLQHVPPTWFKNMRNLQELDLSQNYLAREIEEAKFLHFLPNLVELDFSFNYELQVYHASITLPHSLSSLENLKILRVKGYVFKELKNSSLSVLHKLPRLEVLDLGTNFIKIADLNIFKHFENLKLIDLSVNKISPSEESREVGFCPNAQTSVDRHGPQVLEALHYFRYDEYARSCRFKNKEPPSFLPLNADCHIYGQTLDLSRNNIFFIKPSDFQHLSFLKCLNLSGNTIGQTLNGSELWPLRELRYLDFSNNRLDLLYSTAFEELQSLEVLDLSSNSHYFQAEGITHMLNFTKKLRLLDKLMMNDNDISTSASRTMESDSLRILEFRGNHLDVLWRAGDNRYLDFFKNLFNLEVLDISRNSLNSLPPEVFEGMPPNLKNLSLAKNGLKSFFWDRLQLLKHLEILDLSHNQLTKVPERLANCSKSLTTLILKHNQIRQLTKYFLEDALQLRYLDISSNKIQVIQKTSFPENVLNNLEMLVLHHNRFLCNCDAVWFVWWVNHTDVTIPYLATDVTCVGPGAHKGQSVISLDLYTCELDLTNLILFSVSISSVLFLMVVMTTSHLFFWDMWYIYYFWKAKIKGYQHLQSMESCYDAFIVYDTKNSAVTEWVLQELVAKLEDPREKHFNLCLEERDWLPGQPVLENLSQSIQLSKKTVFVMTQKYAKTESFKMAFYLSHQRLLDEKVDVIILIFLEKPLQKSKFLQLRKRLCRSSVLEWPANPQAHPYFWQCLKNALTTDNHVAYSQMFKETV

[5] = Antitumor activity against mouse HM1 cells xenografted in B6C3F1 mouse assessed as inhibition of lung metastasis at 10 mg/kg, iv administered biweekly starting on day 1 post tumor xenografting measured on day 35 post tumor xenografting; assay type: functional; conditions: in the assay text read “starting on day 11 post” for “starting on day 1 post”
Summary of the method: (§2)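 HM-1 ovarian cancer cells injected subcutaneously into B6C3F1 mice on day 0. Primary tumor surgically removed under isoflurane on day 10. Compound given intravenously twice weekly from day 11. Lung metastases counted on day 35 and expressed as % inhibition. Six mice per group, mean ± SD. Significance versus vehicle by Wilcoxon test.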

[6] = Antitumor activity against mouse HM1 cells xenografted in B6C3F1 mouse assessed as inhibition of lung metastasis at 1 mg/kg, iv administered biweekly starting on day 1 post tumor xenografting measured on day 35 post tumor xenografting; assay type: functional; conditions: in the assay text read “starting on day 11 post” for “starting on day 1 post”; summary of the method: as §2
[7] = Volume of distribution at steady state in Balb/c mouse at 1 mg/kg, iv; assay type: ADME, organism-based; design: dose 1 mg/kg, route intravenous; conditions: in vivo, read-out: Vdss
Summary of the method: (§3)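 Female Balb/c mice dosed intravenously at 1 mg/kg. Vdss and T1/2 calculated from this PK study.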

[8] = Antitumor activity against mouse HM1 cells xenografted in B6C3F1 mouse assessed as inhibition of lung metastasis at 1 mg/kg, iv administered biweekly starting on day 11 post tumor xenografting measured on day 35 post tumor xenografting
[9] = molecular target: T3, Toll-like receptor 7 (Homo sapiens) (UniProt Q9NYK1); test: Potency index, ratio of EC50 of 852A to EC50 of test compound for human TLR7 expressed in HEK293 cells by NFkappaB SEAP reporter gene assay; assay type: cell-based
T3 sequence (whole entry): T1 sequence (Q9NYK1 whole entry)

Mus musculus [10] = test: Increase in IFN level in Balb/c mouse plasma at 1 mg/kg, iv measured after 6 hrs post dose by L929 cells and VSV based bioassay; assay type: functional; summary of the method: as §1
[11] = Potency index, ratio of antitumor activity of 852A to test compound against mouse HM1 cells xenografted in B6C3F1 mouse; assay type: functional
[12] = Antitumor activity against mouse HM1 cells xenografted in B6C3F1 mouse assessed as inhibition of lung metastasis at 0.1 mg/kg, iv administered biweekly starting on day 1 post tumor xenografting measured on day 35 post tumor xenografting; assay type: functional; conditions: in the assay text read “starting on day 11 post” for “starting on day 1 post”; summary of the method: as §2
[13] = Half life in Balb/c mouse at 1 mg/kg, iv; assay type: ADME, organism-based; design: dose 1 mg/kg, route intravenous; conditions: in vivo; summary of the method: as §3

CCCCNc1nc(N)c2[nH]c(=O)n(Cc3ccc(N4CCC(N(C)C)C4)nc3)c2n1 (configuration not stated)
solubility [1]: 53 µg/mL (≈ 125 µM) | EC50 (Toll-like receptor 7 [2]): 7.4 nM

CCCCNc1nc(N)c2[nH]c(=O)n(Cc3ccc(CN(C)C)cc3)c2n1
solubility [1]: 98 µg/mL (≈ 265 µM) | EC50 (Toll-like receptor 7 [2]): 9.3 nM

CCCCNc1nc(N)c2nc(O)n(Cc3ccc(C)nc3)c2n1
solubility [1]: < 1 µg/mL | EC50 (Toll-like receptor 7 [2]): 32 nM

CCCCNc1nc(N)c2nc(O)n(Cc3ccc(C)cc3)c2n1
solubility [1]: < 1 µg/mL | EC50 (Toll-like receptor 7 [2]): 166 nM

CCCCNc1nc(N)c2[nH]c(=O)n(Cc3ccc(OCCN4CCOCC4)nc3)c2n1
solubility [1]: 34 µg/mL (≈ 76.8 µM) | EC50 (Toll-like receptor 7 [2]): 50.2 nM

CCCCNc1nc(N)c2nc(O)n(Cc3ccc(OC)nc3)c2n1
solubility [1]: < 1 µg/mL | EC50 (Toll-like receptor 7 [2]): 28.1 nM

CCc1nc2c(N)nc3ccccc3c2n1CCCCNS(C)(=O)=O [CPG-52852]
Activity (Mus musculus [3]): 19 IU/ml | EC50 (Toll-like receptor 7 [4]): 6220 nM | inhibition in vivo at 10 mg/kg [5]: 55% | inhibition in vivo at 1 mg/kg [6]: 6% | EC50 (Toll-like receptor 7 [2]): 2660 nM

CCCCNc1nc(N)c2[nH]c(=O)n(Cc3ccc(OCCCN(C)C)nc3)c2n1
solubility [1]: 288 µg/mL (≈ 695 µM)

CCCCNc1nc(N)c2[nH]c(=O)n(Cc3ccc(CN4CCOCC4)cc3)c2n1
solubility [1]: 8 µg/mL (≈ 19.4 µM) | EC50 (Toll-like receptor 7 [2]): 58 nM

CCCCNc1nc(N)c2[nH]c(=O)n(Cc3cccc(CN4CCN(C)CC4)c3)c2n1
EC50 (Toll-like receptor 7 [2]): 130 nM

CCCCNc1nc(N)c2[nH]c(=O)n(Cc3cccc(CN4CCCCC4)c3)c2n1
EC50 (Toll-like receptor 7 [2]): 30.1 nM

CCCCNc1nc(N)c2[nH]c(=O)n(Cc3ccc(OCCNC)nc3)c2n1
EC50 (Toll-like receptor 7 [2]): 166 nM

CCCCNc1nc(N)c2[nH]c(=O)n(Cc3ccc(N4CCC(N(C)C)CC4)nc3)c2n1
solubility [1]: 71 µg/mL (≈ 162 µM) | EC50 (Toll-like receptor 7 [2]): 9.4 nM

CCCCNc1nc(N)c2[nH]c(=O)n(Cc3ccc(OCCCCN(C)C)nc3)c2n1
solubility [1]: 350 µg/mL (≈ 817 µM) | EC50 (Toll-like receptor 7 [2]): 15.2 nM

CCCCNc1nc(N)c2[nH]c(=O)n(Cc3ccc(OCCN(C)C)nc3)c2n1
Vd [7]: 6.6 L/kg | inhibition in vivo at 1 mg/kg [8]: 100% | Ratio EC50 [9]: 370 | Activity (Mus musculus [10]): 840 IU/ml | Ratio [11]: >100 | EC50 (Toll-like receptor 7 [4]): 4.6 nM | inhibition in vivo at 0.1 mg/kg [12]: 78% | solubility [1]: 372 µg/mL (≈ 929 µM) | half-life [13]: 1.3 h | EC50 (Toll-like receptor 7 [2]): 7.2 nM

CCCCNc1nc(N)c2[nH]c(=O)n(Cc3ccc(N4CCNCC4)nc3)c2n1
solubility [1]: 63 µg/mL (≈ 158 µM) | EC50 (Toll-like receptor 7 [2]): 48.5 nM

CCCCNc1nc(N)c2[nH]c(=O)n(Cc3ccc(CN4CCN(C)CC4)cc3)c2n1
solubility [1]: 108 µg/mL (≈ 254 µM) | EC50 (Toll-like receptor 7 [2]): 7 nM

CCCCNc1nc(N)c2[nH]c(=O)n(Cc3ccc(N(C)CCCN(C)C)nc3)c2n1
solubility [1]: 725 µg/mL (≈ 1700 µM) | EC50 (Toll-like receptor 7 [2]): 72.8 nM

CCCCNc1nc(N)c2[nH]c(=O)n(Cc3ccc(N4CCN(C)CC4)nc3)c2n1
solubility [1]: 7 µg/mL (≈ 17 µM) | EC50 (Toll-like receptor 7 [2]): 5.4 nM

CCCCNc1nc(N)c2[nH]c(=O)n(Cc3ccc(CN4CCCCC4)cc3)c2n1
solubility [1]: 19 µg/mL (≈ 46.4 µM) | EC50 (Toll-like receptor 7 [2]): 7.6 nM
